This is an account of results in ChEMBL document CHEMBL5126644, “Synthesis and Structural Characterization of Novel Trihalo-sulfone Inhibitors of WNK1” (ACS Med Chem Lett, 2022).

By IC50 is commonly meant the concentration at which inhibition is half-maximal. For orientation: inhibition means the share of the control response that was lost under treatment.

The source made the active and inactive calls. The calls are words filed in the database; no cut-off is given here.

For data set [1], the target named is T1, Serine/threonine-protein kinase WNK1 (Homo sapiens, UniProt Q9H4A3). Description: Inhibition of TEV cleavage site-fused His6-tagged WNK1 (194 to 483 residues) (unknown origin) expressed in Rosetta (DE3) cells using GST-OSR1(314 to 344) peptide as substrate incubated for 2 hrs by kinase-glo luminescence assay. A general note: Kinase-Glo reads ATP consumption through a luciferase reaction.
Target sequence in this assay (Q9H4A3 whole entry, the tested form may be a part): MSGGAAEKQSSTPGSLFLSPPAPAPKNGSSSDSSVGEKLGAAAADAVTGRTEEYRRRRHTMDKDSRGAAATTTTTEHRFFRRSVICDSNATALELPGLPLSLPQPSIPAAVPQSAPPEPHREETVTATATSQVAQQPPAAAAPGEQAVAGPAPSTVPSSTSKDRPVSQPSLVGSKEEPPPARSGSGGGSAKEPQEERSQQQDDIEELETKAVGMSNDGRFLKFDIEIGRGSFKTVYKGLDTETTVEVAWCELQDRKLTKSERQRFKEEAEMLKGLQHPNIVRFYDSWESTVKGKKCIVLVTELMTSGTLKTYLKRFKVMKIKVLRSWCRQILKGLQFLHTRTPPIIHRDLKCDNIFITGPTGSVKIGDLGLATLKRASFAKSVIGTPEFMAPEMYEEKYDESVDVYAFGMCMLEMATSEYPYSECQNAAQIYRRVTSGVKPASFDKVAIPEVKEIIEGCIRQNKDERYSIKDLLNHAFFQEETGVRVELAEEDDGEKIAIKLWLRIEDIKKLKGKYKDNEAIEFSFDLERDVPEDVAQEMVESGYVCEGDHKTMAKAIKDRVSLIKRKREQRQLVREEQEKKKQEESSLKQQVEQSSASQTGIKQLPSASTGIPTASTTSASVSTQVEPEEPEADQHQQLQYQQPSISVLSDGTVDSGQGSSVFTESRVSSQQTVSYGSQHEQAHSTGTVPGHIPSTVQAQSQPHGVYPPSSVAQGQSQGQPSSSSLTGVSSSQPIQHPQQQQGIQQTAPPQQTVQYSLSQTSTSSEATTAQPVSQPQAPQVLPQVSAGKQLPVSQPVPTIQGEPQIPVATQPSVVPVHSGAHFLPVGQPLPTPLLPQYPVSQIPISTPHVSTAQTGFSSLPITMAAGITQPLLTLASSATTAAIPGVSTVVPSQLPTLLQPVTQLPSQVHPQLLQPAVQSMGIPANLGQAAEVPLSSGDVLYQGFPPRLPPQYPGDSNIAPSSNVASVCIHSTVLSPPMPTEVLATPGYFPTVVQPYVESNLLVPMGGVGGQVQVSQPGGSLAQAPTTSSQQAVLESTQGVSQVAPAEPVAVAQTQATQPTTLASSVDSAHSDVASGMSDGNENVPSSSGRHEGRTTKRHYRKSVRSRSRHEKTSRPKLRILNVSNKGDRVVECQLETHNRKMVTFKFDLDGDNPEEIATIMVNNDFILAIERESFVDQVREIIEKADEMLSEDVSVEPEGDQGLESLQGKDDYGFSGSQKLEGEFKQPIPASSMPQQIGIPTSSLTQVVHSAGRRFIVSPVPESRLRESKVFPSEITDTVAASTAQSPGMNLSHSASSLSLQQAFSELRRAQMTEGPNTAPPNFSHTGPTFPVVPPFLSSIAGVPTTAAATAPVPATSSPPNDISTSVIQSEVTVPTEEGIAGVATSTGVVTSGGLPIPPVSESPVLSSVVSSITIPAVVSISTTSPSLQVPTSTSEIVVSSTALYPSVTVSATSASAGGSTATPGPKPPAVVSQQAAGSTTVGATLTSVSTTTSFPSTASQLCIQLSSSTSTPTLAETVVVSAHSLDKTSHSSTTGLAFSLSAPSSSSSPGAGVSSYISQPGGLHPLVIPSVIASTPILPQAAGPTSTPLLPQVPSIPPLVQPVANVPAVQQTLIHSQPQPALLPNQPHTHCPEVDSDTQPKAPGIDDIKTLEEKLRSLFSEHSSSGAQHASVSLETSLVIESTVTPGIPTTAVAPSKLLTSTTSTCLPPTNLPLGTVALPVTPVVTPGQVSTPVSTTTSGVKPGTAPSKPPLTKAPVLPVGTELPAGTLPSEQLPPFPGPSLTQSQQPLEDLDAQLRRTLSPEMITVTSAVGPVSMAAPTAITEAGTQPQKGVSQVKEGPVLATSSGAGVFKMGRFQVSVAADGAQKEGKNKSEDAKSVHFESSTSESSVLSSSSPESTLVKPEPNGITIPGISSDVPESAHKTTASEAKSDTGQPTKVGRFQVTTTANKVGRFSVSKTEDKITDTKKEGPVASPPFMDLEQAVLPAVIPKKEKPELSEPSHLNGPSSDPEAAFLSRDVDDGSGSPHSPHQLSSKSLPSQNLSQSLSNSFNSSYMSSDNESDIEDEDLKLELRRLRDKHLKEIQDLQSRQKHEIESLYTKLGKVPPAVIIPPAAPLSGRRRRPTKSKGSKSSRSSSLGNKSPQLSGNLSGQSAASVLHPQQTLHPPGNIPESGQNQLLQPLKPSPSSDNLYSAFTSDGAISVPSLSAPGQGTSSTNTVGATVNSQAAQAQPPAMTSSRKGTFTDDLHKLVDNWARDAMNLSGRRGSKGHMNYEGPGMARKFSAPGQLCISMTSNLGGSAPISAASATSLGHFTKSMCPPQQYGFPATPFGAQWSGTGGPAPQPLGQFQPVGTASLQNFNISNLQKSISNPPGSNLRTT

In data set [2] the target is T1, Serine/threonine-protein kinase WNK1. Description: Inhibition of TEV cleavage site-fused His6-tagged WNK1 (194 to 483 residues) (unknown origin) expressed in Rosetta (DE3) cells using GST-OSR1(314 to 344) peptide as substrate measured after 30 mins by [gamma-32P]-ATP based liquid scintillation counting analysis. The format is biochemical. The essentials: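 Radiometric kinase assay using [γ-32P]ATP at low enzyme concentration. It was chosen over the luminescence format for more precise IC50 determination.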
Target sequence in this assay (Q9H4A3 whole entry, the tested form may be a part): as above

The target in data set [3] is Mitogen-activated protein kinase 9 (Homo sapiens) (UniProt P45984). The data set can be described thus: Inhibition of JNK2 (unknown origin) at 10 uM.
Data set [4] has as its target Serine/threonine-protein kinase WNK2 (Homo sapiens) (UniProt Q9Y3S1). Description: Inhibition of WNK2 (unknown origin) at 10 uM relative to control.
Data set [5] deals with Mitogen-activated protein kinase 10 (Homo sapiens) (UniProt P53779). Description: Inhibition of JNK3 (unknown origin) at 10 uM.
Mitogen-activated protein kinase 10 (Homo sapiens), sequence (P53779 whole entry): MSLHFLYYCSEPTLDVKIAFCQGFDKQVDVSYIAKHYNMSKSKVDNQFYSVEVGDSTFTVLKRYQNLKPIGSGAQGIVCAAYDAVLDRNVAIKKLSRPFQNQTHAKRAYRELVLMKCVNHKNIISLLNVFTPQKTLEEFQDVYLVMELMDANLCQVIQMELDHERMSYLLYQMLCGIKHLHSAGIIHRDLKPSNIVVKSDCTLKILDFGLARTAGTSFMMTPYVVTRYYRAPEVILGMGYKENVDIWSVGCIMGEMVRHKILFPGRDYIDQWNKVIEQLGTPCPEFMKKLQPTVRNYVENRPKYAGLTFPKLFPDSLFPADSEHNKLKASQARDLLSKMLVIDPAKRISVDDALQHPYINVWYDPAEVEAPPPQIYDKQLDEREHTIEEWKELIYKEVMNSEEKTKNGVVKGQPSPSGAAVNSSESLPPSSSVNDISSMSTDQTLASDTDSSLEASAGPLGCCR
The target of data set [6] is T1, Serine/threonine-protein kinase WNK1. The data set can be described thus: Inhibition of WNK1 (unknown origin) at 10 uM relative to control.
Target sequence in this assay (Q9H4A3 whole entry, looked up, the tested form may be a part): as the sequence (Q9H4A3 whole entry, the tested form may be a part) above
Data set [7] shares this target. Description: Inhibition of WNK1 in human MDA-MB-231 cells assessed as reduction in OSR1 phosphorylation measured after 24 hrs by Western blot analysis. It counts as cell-based. The essentials: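 Endogenous OSR1 phosphorylation was measured in MDA-MB-231 breast cancer cells. Experiments were run in triplicate, and an IC50 was derived from the phosphorylation read-out.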
Target sequence in this assay (Q9H4A3 whole entry, the tested form may be a part): as above
For orientation: A western blot detects proteins with antibodies after separation by electrophoresis.

The species named for a further data set is Homo sapiens. The data set can be described thus: Selectivity ratio of IC50 for WNK3 (118 to 409 residues) (unknown origin) expressed in Escherichia coli BL21 DE3 to IC50 for TEV cleavage site-fused His6-tagged WNK1 (194 to 483 residues) (unknown origin) expressed in Rosetta (DE3) cells.
A further data set deals with MDA-MB-231. The data set can be described thus: Cytotoxicity against human MDA-MB-231 cells assessed as cell viability up to 12 uM measured after 24 hrs. Conditions: mda-mb-231, 24 h. The format is toxicity, cell-based.
The target in data set [8] is Serine/threonine-protein kinase WNK3 (Homo sapiens) (UniProt Q9BYP7). Description: Inhibition of WNK3 (unknown origin) at 10 uM relative to control.
Serine/threonine-protein kinase WNK3 (Homo sapiens), sequence (Q9BYP7 whole entry): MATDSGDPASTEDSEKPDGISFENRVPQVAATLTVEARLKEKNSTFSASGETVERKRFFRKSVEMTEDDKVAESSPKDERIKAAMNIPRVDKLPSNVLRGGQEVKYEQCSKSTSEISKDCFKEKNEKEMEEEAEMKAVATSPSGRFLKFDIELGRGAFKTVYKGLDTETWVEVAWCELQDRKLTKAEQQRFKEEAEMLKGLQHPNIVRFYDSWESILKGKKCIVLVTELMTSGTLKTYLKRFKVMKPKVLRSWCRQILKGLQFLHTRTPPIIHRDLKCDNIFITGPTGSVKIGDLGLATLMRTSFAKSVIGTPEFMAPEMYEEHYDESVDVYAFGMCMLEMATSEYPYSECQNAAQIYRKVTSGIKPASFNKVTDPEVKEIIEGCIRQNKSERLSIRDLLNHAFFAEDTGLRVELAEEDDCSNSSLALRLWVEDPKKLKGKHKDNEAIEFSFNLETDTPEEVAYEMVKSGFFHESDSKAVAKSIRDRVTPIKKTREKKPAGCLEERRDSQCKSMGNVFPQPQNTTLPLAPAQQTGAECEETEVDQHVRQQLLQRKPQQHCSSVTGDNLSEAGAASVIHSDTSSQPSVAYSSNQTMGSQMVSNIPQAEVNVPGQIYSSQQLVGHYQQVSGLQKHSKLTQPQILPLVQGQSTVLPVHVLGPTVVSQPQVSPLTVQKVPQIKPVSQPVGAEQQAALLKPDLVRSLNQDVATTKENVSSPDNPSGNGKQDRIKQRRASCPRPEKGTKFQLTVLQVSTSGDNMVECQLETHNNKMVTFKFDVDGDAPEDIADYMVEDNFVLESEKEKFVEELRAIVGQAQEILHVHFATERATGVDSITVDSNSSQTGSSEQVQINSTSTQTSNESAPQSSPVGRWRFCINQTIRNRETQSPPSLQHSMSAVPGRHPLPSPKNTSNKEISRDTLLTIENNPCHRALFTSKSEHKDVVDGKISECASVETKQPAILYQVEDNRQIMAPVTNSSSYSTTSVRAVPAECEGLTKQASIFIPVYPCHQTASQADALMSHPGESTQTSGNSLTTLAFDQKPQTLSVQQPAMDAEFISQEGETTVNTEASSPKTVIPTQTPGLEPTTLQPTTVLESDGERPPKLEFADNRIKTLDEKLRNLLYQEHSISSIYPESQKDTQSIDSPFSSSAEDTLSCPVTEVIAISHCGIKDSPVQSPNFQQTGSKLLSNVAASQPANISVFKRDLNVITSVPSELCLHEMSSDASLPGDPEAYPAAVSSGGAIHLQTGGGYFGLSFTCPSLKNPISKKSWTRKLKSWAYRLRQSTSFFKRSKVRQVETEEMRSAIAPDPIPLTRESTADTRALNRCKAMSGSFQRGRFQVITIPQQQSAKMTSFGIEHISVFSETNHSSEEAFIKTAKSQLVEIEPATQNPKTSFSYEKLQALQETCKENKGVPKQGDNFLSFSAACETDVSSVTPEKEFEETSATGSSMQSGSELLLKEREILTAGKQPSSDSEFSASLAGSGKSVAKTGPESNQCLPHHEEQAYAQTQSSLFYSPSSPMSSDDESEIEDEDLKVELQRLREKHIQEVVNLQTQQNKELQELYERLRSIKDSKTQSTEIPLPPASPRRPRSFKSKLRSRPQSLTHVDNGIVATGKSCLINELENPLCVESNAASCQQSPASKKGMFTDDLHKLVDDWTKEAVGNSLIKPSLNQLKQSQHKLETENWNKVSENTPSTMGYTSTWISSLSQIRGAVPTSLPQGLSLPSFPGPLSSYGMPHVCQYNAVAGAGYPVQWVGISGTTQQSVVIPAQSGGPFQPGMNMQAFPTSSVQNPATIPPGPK

`CCS(=O)(=O)c1ccc(NC2CCCCC2)c([N+](=O)[O-])c1` registered an IC50 in [1] of over 1000 µM.
On to `O=[N+]([O-])c1cc(S(=O)(=O)C(Cl)(Cl)Br)ccc1NC1CCCC1`, for which the IC50 in data set [2] came out at 6.5 µM; in data set [1], 93 µM.
Turning to `O=[N+]([O-])c1ccccc1NC1CCCCC1`, the IC50 in data set [1] is over 1000 µM.
Compound `O=[N+]([O-])c1cc(S(=O)(=O)C(Cl)(Cl)Cl)ccc1NC1CCCCC1` yielded a concentration for half-maximal inhibition (IC50) in data set [1] of over 1000 µM.
As to `O=[N+]([O-])c1cc(S(=O)(=O)C(Cl)(Cl)Br)ccc1NCCCc1ccccc1`, the results for the concentration for half-maximal inhibition (IC50) in [2] and in data set [1] were 6 µM and 79 µM, respectively. Moreover, the inhibition result in [3] and in data set [5] was “Active” in each case. Moreover, the inhibition in data set [4] and in data set [6] was 20% each time.
As for `CN1CCN(c2ccc(S(=O)(=O)C(Cl)(Cl)Br)cc2[N+](=O)[O-])CC1`, in data set [1], the IC50 is over 1000 µM.
Consider `O=[N+]([O-])c1cc(S(=O)(=O)C(Cl)(Cl)Br)ccc1NC1CCCCC1`, for which the values for the concentration for half-maximal inhibition (IC50) in data set [7], in [2] and in data set [1] were 4.3 µM, 1.6 µM and 4 µM, respectively. In addition, the Ratio IC50 in the data set filed under Homo sapiens was determined as 10. Besides, the Activity result with MDA-MB-231 is recorded as “Non-Toxic”. The inhibition in [8] and in [6] was 20% throughout.
Take `O=S(=O)(c1ccc(NC2CCCCC2)cc1)C(Cl)(Cl)Br`: the IC50 in data set [1] was over 1000 µM.
In [1], `O=[N+]([O-])c1cc(S(=O)(=O)C(Cl)Cl)ccc1NC1CCCCC1` had an IC50 of over 1000 µM.
In the case of `CS(=O)(=O)c1ccc(NC2CCCCC2)c([N+](=O)[O-])c1`, in data set [1], the concentration for half-maximal inhibition (IC50) is over 1000 µM.
As to `O=[N+]([O-])c1cc(S(=O)(=O)C(F)(F)F)ccc1NC1CCCCC1`, the half-inhibitory concentration (IC50) in data set [2] and in data set [1] was over 1000 µM in each case.
Turning to `O=[N+]([O-])c1cc(S(=O)(=O)C(Cl)(Cl)Br)ccc1NCc1ccco1`, the IC50 turned out to be 5 µM in data set [2] and 15 µM in data set [1].
The matching figures for `O=[N+]([O-])c1cc(S(=O)(=O)C(Cl)(Cl)Br)ccc1Nc1ccccc1`: 7.2 µM and 76 µM.
